Measured values published in paper PMC6336391 (Journal of the American Chemical Society, 2018).
Several values for one entry are separate records, joined by “and”; a condition that tells them apart may be missing. Equal values may be shown once. Read-outs that look alike come from different tables or passages of the source.

How the values were obtained:
TNF-α [1] = conditions: RAW 264.7 murine macrophages; cited from earlier work
HUVECs = assay: MTT cytotoxicity in normal human cells; assay type: cell-based; conditions: up to 100 μM
A549 cells = assay: MTT toxicity in A549 cells with added BSA; assay type: cell-based, human; conditions: BSA 0.6 mM
Method in brief: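 MTT viability assay in human A549 alveolar adenocarcinoma cells with added BSA (0.6 mM). Test compounds were tested under non-illuminated and illuminated conditions. Percent viability was plotted against concentration. IC50 was fitted by four-parameter nonlinear regression, only where viability fell by at least 50%.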

[2] = test system: RAW 264.7 murine macrophage cells; assay: MTT cytotoxicity in RAW 264.7 cells with added BSA; assay type: cell-based
Method in brief: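 MTT viability assay in murine RAW 264.7 macrophages with added bovine serum albumin. Test compounds were screened under both non-illuminated and illuminated conditions.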

bovine serum albumin [3] = molecular target: T1, bovine serum albumin (Bos taurus, UniProt P02769); conditions: 22 °C, cited from earlier work
bovine serum albumin [4] = molecular target: T1, bovine serum albumin; assay: Bovine serum albumin binding by tryptophan fluorescence quenching
TNF-α [5] = assay: Suppression of LPS-induced TNF-α production in RAW 264.7 cells; assay type: cell-based, murine; conditions: BSA 0.6 mM; for effect on TNF-α: LPS 1 μg/mL
Method in brief: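 RAW 264.7 murine macrophages with added BSA (0.6 mM) and test compound, kept either illuminated or dark. Plates were then treated with LPS (1 μg/mL final) for 1 h. TNF-α in each well's supernatant was measured by commercial ELISA. Means ± SEM from three independent experiments. Two-way ANOVA with Tukey post hoc tests against the LPS control and illuminated versus dark.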

[6] = read-out: IC50 A549, non-illuminated
[7] = read-out: IC50 RAW 264.7, non-illuminated

T1 sequence (P02769 25-607): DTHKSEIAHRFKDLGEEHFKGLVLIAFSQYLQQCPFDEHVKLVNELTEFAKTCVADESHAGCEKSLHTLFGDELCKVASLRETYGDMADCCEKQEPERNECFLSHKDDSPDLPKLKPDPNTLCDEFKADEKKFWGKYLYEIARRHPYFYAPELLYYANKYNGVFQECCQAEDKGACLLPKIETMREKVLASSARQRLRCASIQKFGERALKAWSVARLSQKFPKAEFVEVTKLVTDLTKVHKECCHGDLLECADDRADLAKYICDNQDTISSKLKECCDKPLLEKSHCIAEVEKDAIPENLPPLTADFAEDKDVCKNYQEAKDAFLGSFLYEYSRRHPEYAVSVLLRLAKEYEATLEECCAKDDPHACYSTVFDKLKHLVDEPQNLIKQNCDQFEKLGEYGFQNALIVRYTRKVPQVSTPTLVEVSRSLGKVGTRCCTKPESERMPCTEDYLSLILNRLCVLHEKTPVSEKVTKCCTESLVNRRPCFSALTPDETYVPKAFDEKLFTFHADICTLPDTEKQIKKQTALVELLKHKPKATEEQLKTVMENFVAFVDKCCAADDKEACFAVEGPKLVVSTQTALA

## NCC(=O)O.[C-]#[O+].[C-]#[O+].[C-]#[O+].[Cl][Ru] [CORM-3]
TNF-α [1]
  concentration at which effects on TNF-α expression start: 10 µM

## BSA-Ru(CO)2 conjugate: adduct formed by albumin binding of CORM-3
TNF-α [1]
  concentration at which effects on TNF-α expression start: 4.5 µM

## O=c1c(O)c(-c2ccccc2)oc2cc3ccccc3cc12 [Flav-1, 3-hydroxybenzo[g]flavone, reference compound]
HUVECs
  cell viability: greater than 50%
A549 cells; [6]
  IC50: 82 µM and 81.9 µM
[2]; non-illuminated
  IC50 RAW 264.7: nontoxic
[2]; [7]
  IC50: > 100 µM
Bovine serum albumin [3]; in the presence of ibuprofen
  Ka (ibuprofen): 2600 M⁻¹
Bovine serum albumin [3]; in the presence of warfarin
  Ka (warfarin): 360 M⁻¹

## 3-hydroxybenzo[g]quinolone [Compound 1]
Bovine serum albumin [4]; 22 °C, 4% DMSO:Tris buffer pH 7.4, 0.1 M NaCl
  KSV (binding constant with BSA): 2.9e+06 M⁻¹
Bovine serum albumin [4]; 22 °C, in the presence of ibuprofen (Site II)
  Ka (ibuprofen): 980000 M⁻¹
Bovine serum albumin [4]; 22 °C, in the presence of warfarin (Site I)
  Ka (warfarin): 610000 M⁻¹
Bovine serum albumin [4]; relative to Flav-1
  fold stronger binding to BSA than Flav-1: approximately 900 fold
HUVECs
  cell viability: greater than 50%
A549 cells; [6]
  IC50: > 100 µM
[2]; [7]
  IC50: 40.2 ± 1.44 µM
TNF-α [5]; 80 nM, illuminated (blue LED array, 1 hr), LPS 1 μg/mL 1 h
  TNF-α level: almost completely suppressed
TNF-α [5]; non-illuminated
  effect on TNF-α: dose-dependent decrease

## O=C(Nc1cc2ccccc2cc1C(=O)O)c1ccccc1 [Compound 3, 3-(benzoylamino)-2-naphthalenecarboxylic acid]
A549 cells; Homo sapiens, A549, read-out: IC50 A549, non-illuminated
  IC50: > 100 µM
A549 cells; [6]
  IC50: > 100 µM
A549 cells; visible light illumination (in situ CO release)
  IC50 A549 (illuminated): non-toxic
[2]; Mus musculus, RAW264.7, read-out: IC50 RAW 264.7, non-illuminated
  IC50: > 100 µM
[2]; [7]
  IC50: > 100 µM
TNF-α [5]; illuminated
  effect on TNF-α: lack of any effect
